Source: ChEMBL document CHEMBL1255454, “Systematic approach to optimizing specifically targeted antimicrobial peptides against Streptococcus mutans” (2010)
Values after ≈ are worked out from the molar mass of the structure shown. Active and inactive are the calls of the source. The rule behind the calls is not given here. Square brackets hold non-standard residues; d marks the D form. Peptide text beside a SMILES is read from it. Aoc = NCCCCCCCC(=O)O

What was measured:
Streptococcus mutans [1] = assay: Antimicrobial activity against Streptococcus mutans UA159 after 16 to 20 hrs by broth microdilution assay; type: functional
In short: (§1)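 Broth microdilution. Twofold peptide dilutions were made in 50% BHI–50% sterile water for oral streptococci and in 1× Mueller-Hinton broth for the other bacteria. First round 500 to 0.97 µg/ml; a second round of 64 to 0.5 µg/ml was run in some cases, reporting its mode. Inoculum ~1 × 10^5 CFU/ml, 37°C for 16–20 h. Read A600; MIC taken as complete inhibition or ≥90% turbidity reduction versus peptide-free control.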

Streptococcus sanguinis [2] = assay: Antimicrobial activity against Streptococcus sanguinis NY101 after 16 to 20 hrs by broth microdilution assay; type: functional; in short: as §1
Streptococcus mitis [3] = assay: Antimicrobial activity against Streptococcus mitis ATCC 903 after 16 to 20 hrs by broth microdilution assay; type: functional; in short: as §1
[4] = Antimicrobial activity against Streptococcus gordonii Challis DL1 after 16 to 20 hrs by broth microdilution assay; type: functional, Streptococcus gordonii str. Challis; in short: as §1
Staphylococcus aureus = assay: Antimicrobial activity against methicillin-resistant Staphylococcus aureus after 16 to 20 hrs by broth microdilution assay; type: functional
In short: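 MRSA grown aerobically in BHI at 37°C. Broth microdilution: 2-fold peptide dilutions in 1× Mueller-Hinton broth, first round 500 to 0.97 µg/ml; if activity below 62.5 µg/ml, sometimes a second round at 64 to 0.5 µg/ml, reporting the mode. Inoculum ~1 × 10^5 CFU/ml, 37°C for 16-20 h. A600 read. MIC = lowest concentration giving complete inhibition or ≥90% turbidity reduction versus peptide-free control.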

Pseudomonas aeruginosa = assay: Antimicrobial activity against Pseudomonas aeruginosa PAK after 16 to 20 hrs by broth microdilution assay; type: functional; in short: as §1
Streptococcus mutans [5] = assay: Antimicrobial activity against Streptococcus mutans UA159 at 25 ug/ml after 30 mins by time-kill assay; type: functional
In short: (§2)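 Time-kill. Overnight cultures were diluted in BHI to A600 0.08 and treated with peptide at 25 µg/ml for 30 s to 2 h. Aliquots were diluted 1:50 in BHI, held on ice, plated and counted after 24 h as surviving CFU/ml. Three independent experiments, mean with SD; unpaired Student t test.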

Streptococcus mitis [6] = assay: Antimicrobial activity against Streptococcus mitis ATCC 903 at 25 ug/ml after 30 mins by time-kill assay; type: functional, organism-based; in short: as §2
[7] = tested on: Streptococcus gordonii str. Challis; assay: Antimicrobial activity against Streptococcus gordonii Challis DL1 at 25 ug/ml after 30 mins by time-kill assay; type: functional; in short: as §2
Streptococcus sanguinis [8] = assay: Antimicrobial activity against Streptococcus sanguinis NY101 at 25 ug/ml after 30 mins by time-kill assay; type: functional, organism-based; in short: as §2
Streptococcus mutans [9] = assay: Antimicrobial activity against Streptococcus mutans UA159 assessed as inhibition of viability of bacterial biofilm at 25 ug/ml treated for 1 min measured after 4 hrs; type: functional
In short: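 S. mutans biofilms were seeded from overnight culture diluted 1:50 in TH broth with 0.5% sucrose, centrifuged, and grown 4 h anaerobically at 37°C. They were exposed to peptide in 1× PBS for about 1 min, washed, and given fresh TH broth without sucrose. Recovery was read as A600 after 4 h anaerobic incubation at 37°C. Three experiments; unpaired t test.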

Streptococcus mutans [10] = assay: Antimicrobial activity against Streptococcus mutans JM11 assessed as inhibition of bacterial biofilm formation at 50 uM after 10 mins; type: functional
In short: (§3)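 Mixed-species biofilms were grown 24 h at 37°C anaerobically in TH with 50% filter-sterilized pooled human saliva and 1% sucrose. Inoculum: S. mutans JM11 at 1 × 10^6 CFU/well plus S. oralis, S. gordonii, S. sanguinis, S. mitis and S. salivarius at 2 × 10^5 CFU/well each. Survivors were plated on TH agar for total streptococci and on TH agar with 800 µg/ml spectinomycin for JM11. Detection limit 100 CFU/ml.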

Streptococcus oralis = assay: Antimicrobial activity against Streptococcus oralis assessed as inhibition of bacterial biofilm formation at 50 uM after 10 mins; type: functional; in short: as §3
Streptococcus gordonii = assay: Antimicrobial activity against Streptococcus gordonii assessed as inhibition of bacterial biofilm formation at 50 uM after 10 mins; type: functional; in short: as §3
Streptococcus sanguinis [11] = assay: Antimicrobial activity against Streptococcus sanguinis assessed as inhibition of bacterial biofilm formation at 50 uM after 10 mins; type: functional; in short: as §3
Streptococcus mitis [12] = assay: Antimicrobial activity against Streptococcus mitis assessed as inhibition of bacterial biofilm formation at 50 uM after 10 mins; type: functional; in short: as §3
Streptococcus salivarius = assay: Antimicrobial activity against Streptococcus salivarius assessed as inhibition of bacterial biofilm formation at 50 uM after 10 mins; type: functional; in short: as §3
Streptococcus mutans [13] = assay: Antimicrobial activity against Streptococcus mutans UA159 assessed as inhibition of bacterial biofilm formation at 25 uM after 3 mins by fluorescence assay; type: functional
In short: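 S. mutans UA159 overnight culture was diluted 1:5,000 in TH with 1% sucrose and grown as biofilm for 24 h. Biofilms were exposed 3 min at room temperature to 25 µM fluorescein-labelled peptide in HEPES/NaHCO3/NaCl/MgCl2 buffer with 0.1% CTAB, pH 7.4, then washed twice. Green fluorescence images were taken and biofilm-associated green pixels quantified as binding intensity units.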

Streptococcus sobrinus = assay: Antimicrobial activity against Streptococcus sobrinus ATCC 33478 after 16 to 20 hrs by broth microdilution assay; type: functional; in short: as §1
Enterococcus faecalis = assay: Antimicrobial activity against Enterococcus faecalis after 16 to 20 hrs by broth microdilution assay; type: functional; in short: as §1
Escherichia coli = assay: Antimicrobial activity against Escherichia coli W3110 after 16 to 20 hrs by broth microdilution assay; type: functional; in short: as §1

Molecule	MIC (Streptococcus mutans [1]) [µg/mL]	MIC (Streptococcus sanguinis [2]) [µg/mL]	MIC (Streptococcus mitis [3]) [µg/mL]	MIC [4] [µg/mL]	MIC (Staphylococcus aureus) [µg/mL]	MIC (Pseudomonas aeruginosa) [µg/mL]	inhibition (Streptococcus mutans [13])	MIC (Streptococcus sobrinus) [µg/mL]	MIC (Enterococcus faecalis) [µg/mL]	MIC (Escherichia coli) [µg/mL]	other results
CC[C@H](C)[C@H](NC(=O)[C@H](Cc1ccccc1)NC(=O)[C@H](Cc1cnc[nH]1)NC(=O)[C@H](CCCCN)NC(=O)[C@@H](NC(=O)[C@@H](N)Cc1ccccc1)[C@@H](C)CC)C(=O)N[C@@H](Cc1cnc[nH]1)C(=O)N[C@@H](CCCNC(=N)N)C(=O)N[C@@H](Cc1ccccc1)C(=O)NCCCCCCCC(=O)N[C@@H](CCCNC(=N)N)C(=O)N[C@@H](Cc1c[nH]c2ccccc12)C(=O)N[C@@H](CCCNC(=N)N)C(=O)N[C@@H](Cc1c[nH]c2ccccc12)C(=O)N[C@@H](CCCNC(=N)N)C(=O)N[C@@H](Cc1c[nH]c2ccccc12)C(=O)N[C@@H](Cc1ccccc1)C(N)=O (H-FIKHFIHRF[Aoc]RWRWRWF-NH2)	8 (≈ 3.13 µM)	32 (≈ 12.5 µM)	16 (≈ 6.25 µM)	32 (≈ 12.5 µM)	32 (≈ 12.5 µM)	62.5 (≈ 24.4 µM)	–	–	–	–	Activity (Streptococcus mutans [5]): Active; Activity (Streptococcus mitis [6]): Active; Activity [7]: Active; Activity (Streptococcus sanguinis [8]): Active
N=C(NCCCCCCNC(=N)NC(=N)Nc1ccc(Cl)cc1)NC(=N)Nc1ccc(Cl)cc1 [CHLORHEXIDINE]	–	–	–	–	–	–	–	–	–	–	inhibition (Streptococcus mutans [9]): Active; inhibition at 50 µM (Streptococcus mutans [10]; JM11, 10 min): 95%; inhibition at 50 µM (Streptococcus oralis): 95%; inhibition at 50 µM (Streptococcus gordonii): 95%; inhibition at 50 µM (Streptococcus sanguinis [11]): 95%; inhibition at 50 µM (Streptococcus mitis [12]): 95%; inhibition at 50 µM (Streptococcus salivarius): 95%
H-AAKHAAHRA-NH2	> 500	> 500	> 500	> 500	> 500	> 500	inactive	> 500	> 500	> 500	–
H-FHFHLHFPSGSPFIKHFIHRF-NH2	62.5	62.5	–	–	> 500	> 500	Active	62.5	250	125	–
H-FHFHLHFSATFIKHFIHRF-NH2	16	62.5	–	–	125	125	Active	250	62.5	125	–
H-FIKHFIHRF-NH2	125	125	> 500	> 500	> 500	> 500	Active	125	> 500	> 500	–
H-FIKHFIHRFGGGRWRWRWF-NH2	8	32	32	32	32	62.5	Active	–	–	–	Activity (Streptococcus mutans [5]): Active; Activity (Streptococcus mitis [6]): Active; Activity [7]: Active; Activity (Streptococcus sanguinis [8]): Active; inhibition (Streptococcus mutans [9]): Active; inhibition (Streptococcus mutans [10]): Active
H-LIKHILHRL-NH2	125	> 500	> 500	> 500	> 500	> 500	Active	> 500	> 500	> 500	–
H-LIKHILHRLGGGFHFHLHF-NH2	16	62.5	–	–	62.5	250	–	32	32	250	–
H-RWRWRWF-NH2	4	32	32	32	32	32	Active	–	–	–	Activity (Streptococcus mutans [5]): Active; Activity (Streptococcus mitis [6]): Active; Activity [7]: Active; Activity (Streptococcus sanguinis [8]): Active; inhibition (Streptococcus mutans [9]): Active; inhibition (Streptococcus oralis): inactive; inhibition (Streptococcus gordonii): inactive; inhibition (Streptococcus sanguinis [11]): inactive; inhibition (Streptococcus mitis [12]): inactive; inhibition (Streptococcus salivarius): inactive
H-WWHSWWSTW-NH2	125	125	125	125	> 125	> 125	Active	125	> 125	125	–
H-WWKDWWERW-NH2	> 500	> 500	> 500	> 500	> 500	> 500	Active	> 500	> 500	> 500	–
H-WWQDWWNEW-NH2	> 500	> 500	> 500	> 500	> 500	> 500	Active	> 500	> 500	> 500	–
H-WWSYWWTQW-NH2	125	125	125	125	> 125	> 125	Active	125	> 125	125	–
H-WWYNWWQDW-NH2	> 500	> 500	> 500	> 500	> 500	> 500	–	> 500	> 500	> 500	–
